Kir21 block: blocks the mouse Kir2.1 inward-rectifier potassium channel; AID 1672; B-score at 10 µM; HEK293-Kir2.1, FluxOR thallium flux fluorescence; stronger effect = lower value; actives 0.85% (n = 310,000); P35561;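 active = fluorescence ratio B-score at or below minus 3 SD of library scores, with starting-brightness B-score within 2 SD, cut at about -4.2 in these data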;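 also: channel flux triggered by added potassium and thallium sulfate stimulus; B-score of peak minus minimum fluorescence over baseline after thallium stimulus; more negative B-score means stronger Kir2.1 block with less thallium influx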
Target sequence (P35561 whole entry, looked up): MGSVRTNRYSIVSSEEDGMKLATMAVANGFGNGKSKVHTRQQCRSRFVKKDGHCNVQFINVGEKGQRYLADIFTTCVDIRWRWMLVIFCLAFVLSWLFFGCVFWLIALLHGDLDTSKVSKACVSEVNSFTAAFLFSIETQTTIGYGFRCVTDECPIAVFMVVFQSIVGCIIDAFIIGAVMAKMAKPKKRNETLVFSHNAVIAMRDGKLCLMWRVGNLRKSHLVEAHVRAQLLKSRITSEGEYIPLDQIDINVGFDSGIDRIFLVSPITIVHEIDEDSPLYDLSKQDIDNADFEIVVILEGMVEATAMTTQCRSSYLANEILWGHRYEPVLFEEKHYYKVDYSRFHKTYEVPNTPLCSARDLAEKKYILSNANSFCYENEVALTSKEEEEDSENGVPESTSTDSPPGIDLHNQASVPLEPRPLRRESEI
KCNQ1 act: potentiates or activates the human KCNQ1 potassium channel; P51787; CHO-K1 KCNQ1, thallium flux FluxOR fluorescence; stronger effect = higher value; B-score at 10 µM; actives 0.35% (n = 310,000); AID 2648;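 active = fluorescence ratio B-score, a plate-corrected score, at least three library SD, with initial intensity B-score within 5 SD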
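assay system = CHO-K1 cells stably expressing KCNQ1 | medium = assay buffer, equal DMSO in all wells | timing = 37 °C overnight plating, 90-min dark dye load, 20-min compound pretreatment | measured by = kinetic FluxOR thallium fluorescence, 10-s 1-Hz baseline, 110-s post-stimulus read | measure = fluorescence change relative to baseline, converted to B score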
KCNQ1 inh: inhibitors of human KCNQ1 potassium channel. AID 2642. B-score at 10 µM. P51787. actives 1.3% (n = 310,000). CHO-K1 KCNQ1, FluxOR thallium flux fluorescence; stronger effect = higher value;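 active = compounds whose thallium flux B-score, printed positive for inhibition, exceeds three library SD while starting fluorescence stays within three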;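 also: channel opened by potassium depolarization with thallium stimulus after 20 min compound exposure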
hERG protect: compounds protecting human hERG from proarrhythmic drug block; Q12809; CHO-hERG, FluxOR thallium flux, dofetilide IC70 present; activation (rescue from dofetilide block), less the hit threshold, % at 10 µM; actives 0.51% (n = 310,000);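 active = activation above the mean of controls blocked by dofetilide plus 5 SD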;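 also: thallium influx through hERG after potassium depolarization seen as dye fluorescence rise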
KCNK3 block: human KCNK3 channel inhibition, primary screen; O14649; CHO-KCNK3 thallium flux, FluxOR fluorescence; stronger effect = lower value; actives 0.84% (n = 340,000); B-score at 10 µM;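 active = B-score under library mean minus 4 SD, starting fluorescence ratio at most library mean plus 5 SD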;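 also: more negative B-score means stronger inhibition of thallium flux through KCNK3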
KCNK9 inh: blocks the human KCNK9 two-pore domain potassium channel | Q9NPC2 | HEK293 KCNK9, FluxOR thallium flux fluorescence; stronger effect = lower value | B-score at 10 µM | actives 1.2% (n = 310,000);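 active = ratio B-score over 3 SD below the library mean, with starting fluorescence within 5 SD of its mean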;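 also: negative B-score means less thallium flux so channel inhibition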
KCNK9 inh conf: human KCNK9 inhibitor confirmation; shares compounds with KCNK9 inh; HEK293 KCNK9 cells, FluxOR thallium flux fluorescence; inhibition, % at 10 µM; actives 43% (n = 4,900); AID 492992;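 active = thallium signal inhibited by more than 5 SD of the compound-free buffer control wells, on both duplicate plates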;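 also: 0% = assay buffer control wells without compound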
Kir2-1 spec: tests whether KCNK9 modulators also affect mouse Kir2.1. shares compounds with KCNK9 inh. Kir2.1 cells, FluxOR thallium flux fluorescence. inhibition, % at 10 µM. actives 4% (n = 4,900). AID 492993;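 active = thallium signal drop more than 5 SD beyond the mean of the no-compound control wells, seen in both duplicate plates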;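 also: signal is fluorescence rise after thallium addition divided by baseline fluorescence; plate controls were assay buffer only for no effect and full block by chlorpromazine control for full effect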
HEK293 Tl ctr: second check of KCNK9 modulator effects in non-induced HEK293 cells. shares compounds with KCNK9 inh. FluxOR thallium flux. inhibition, % at 10 µM. actives 40% (n = 4,900). AID 492997;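 active = thallium signal drop beyond 5 SD of the untreated control mean, on both duplicate plates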;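 also: plate controls were buffer only IC0 wells for no effect and SID17386958 at its maximal inhibitory level for full effect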
* = called active by the depositor; i = inactive; . = not tested or not shown. An excerpt weighted towards active compounds, which were near 3.7% of everything screened.

SMILES | Kir21 block | KCNQ1 act | KCNQ1 inh | hERG protect | KCNK3 block | KCNK9 inh | KCNK9 inh conf | Kir2-1 spec | HEK293 Tl ctr
COc1cc(OC)c2cc(C(=O)N[C@@H](Cc3ccccc3)C(=O)O)n(C)c2c1 | -2.1 | i | i | -10 | i | i | . | . | .
COc1ccccc1N1CCN(C(=O)CCCCCn2c(=O)[nH]c3ccsc3c2=O)CC1 | -0.62 | i | i | -26 | i | i | . | . | .
CN(C)CCn1c(=O)n(Cc2ccco2)c(=O)c2c3c(sc21)CCCCC3 | -1.4 | i | i | -20 | i | i | i | i | i
COc1ccc(S(=O)(=O)N2CCOCC2)cc1C(=O)N(C)Cc1ccco1 | . | . | . | . | i | . | . | . | .
COC(=O)C(C)Oc1cc(C)ccc1COc1ccc(-n2nc(C)n(C(F)F)c2=O)cc1 (configuration not stated) | 0.35 | i | i | -8 | i | i | i | i | i
Cc1nc(SCC(=O)NC(C)(C#N)C2CC2)c2c(-c3cccs3)csc2n1 (configuration not stated) | -0.46 | i | i | -12 | i | -11* | 48%* | i | i
Cc1nn(C)cc1/C=N\NC(=O)c1ccc2c(c1)c(C)c(C)n2Cc1ccccc1 | 0.9 | i | i | 1 | i | -19* | 64%* | i | 40%*
N#Cc1c(SCC(=O)O)nc(N2CCCCC2)c2c1CCCC2 | 2.4 | i | i | -4 | i | i | . | . | .
COc1cc(C(=O)NCC(c2cccs2)N2CCOCC2)cc(OC)c1OC (configuration not stated) | 0.51 | i | i | -2 | i | i | . | . | .
CC1=NOC(=O)/C1=C\c1ccc(-c2cccc(Cl)c2)o1 | -1.3 | i | i | -12 | i | i | i | i | i
CC(C)CN1CCC(=O)N(CCSc2ccc(Br)cc2)CC1 | -1.4 | i | i | -6 | i | i | i | i | i
CS(=O)(=O)Nc1ccc(C(=O)Nc2cccc([N+](=O)[O-])c2)cc1 | 1 | i | i | -4 | i | i | . | . | .
COC(=O)c1ccc(C(=O)OC)c(NC(=O)CN(C)Cc2ccccc2)c1 | 1.1 | i | i | -20 | i | -11* | 71%* | i | 36%*
Cc1ccc(S(=O)(=O)N2CCN(C(=O)C3CCN(c4ncnc5sc(C)c(C)c45)CC3)CC2)c(C)c1 | . | . | . | . | i | . | . | . | .
Cc1ccc(-c2csc(NC(=O)c3cccc(C)c3)c2C(=O)O)cc1 | 0.33 | i | i | -9 | i | i | i | i | i
COc1ccccc1CNc1cc(CSc2ccc(Cl)cc2)nc(C)n1 | -2.2 | i | i | -6 | i | i | i | 46%* | i
Cc1cc(C)c(NC(=O)CN(C)C(=O)CNC(=O)c2cccs2)c(C)c1 | . | . | . | . | i | . | . | . | .
CCOc1ccc(NS(=O)(=O)c2ccc(C(=O)N(C)Cc3cccc(OC)c3OC)cc2)cc1 | 1.1 | i | i | -12 | i | i | i | i | i
CN(CC(=O)Nc1cccc(F)c1)C(=O)C1CCC(C(=O)N(C)CC(=O)Nc2cccc(F)c2)CC1 (configuration not stated) | . | . | . | . | i | . | . | . | .
CCN(CC)S(=O)(=O)c1ccc(N2CCc3ccccc3C2)nc1 | -1.6 | i | i | -14 | i | i | i | i | i
CCOC(=O)C1=C(C)N=C2SC(C)C(=O)N2C1c1ccc(OC(C)=O)c(OC)c1 (configuration not stated) | -2.3 | i | i | -7 | i | -15* | 63%* | i | 34%*
Cc1ccc(C(=O)CCCn2nnc(-c3cccnc3)n2)cc1C | 0.18 | i | i | -5 | i | i | i | i | i
CCOC(=O)c1c(NC(=O)C2CCN(S(=O)(=O)c3cccs3)CC2)sc(C)c1C | 0.35 | i | i | -6 | i | i | i | i | i
COc1ccc(-c2csc(Nc3ncccc3C)n2)cc1 | 0.2 | i | i | -9 | i | i | i | i | i
COC(=O)CN1C(c2cccc(Cl)c2)=Nc2ccc(Cl)cc2C1c1ccccc1 (configuration not stated) | -0.21 | i | i | -6 | i | -16* | 58%* | i | 47%*
SMILES | Kir21 block | KCNQ1 act | KCNQ1 inh | hERG protect | KCNK3 block | KCNK9 inh | KCNK9 inh conf | Kir2-1 spec | HEK293 Tl ctr
COc1ccc(COCCN2CCN(S(=O)(=O)c3ccc(C)cc3)CCC2=O)cc1 | -0.74 | i | i | -6 | . | i | . | . | .
Clc1cccc(Cl)c1CSc1nnc(/C=C/c2ccccc2)o1 | -2.1 | i | i | -11 | i | i | i | i | 29%*
CSc1nc(Cl)cc(N2CCOCC2)n1 | 1.1 | i | i | -6 | i | i | . | . | .
CC1=NOC(=O)/C1=C\c1ccc(-c2ccc(Cl)cc2Cl)o1 | 2.7 | i | i | -5 | i | i | i | i | i
Cc1cc(OCC(=O)NC(C)(C)C)ccc1Cl | -0.71 | i | i | -4 | i | i | . | . | .
COC(=O)c1ccccc1NC(=O)c1ccc(F)cc1 | -0.13 | i | i | -5 | i | i | . | . | .
COC(=O)C(C)N(C(=O)c1cccc2ccccc12)c1c(C)cccc1C (configuration not stated) | -1.9 | i | i | -9 | i | -12* | 52%* | i | 32%*
COc1ccc(-n2cccc2C=O)cc1 | 1.1 | i | i | -9 | i | i | . | . | .
O=C(Cc1ccc(Cl)cc1)Nc1cccc(-c2nnc(-c3ccco3)o2)c1 | -0.35 | i | i | -1 | i | i | . | . | .
Cc1ccc(/C=N/Nc2nc(N3CCCCC3)nc(N3CCCCC3)n2)o1 | -0.79 | i | i | -12 | i | i | . | . | .
Cc1[nH]c2ccccc2c1/C=N/NC(=O)c1cc(-c2cccs2)[nH]n1 | 1.2 | i | i | -10 | i | -10* | i | i | i
Cc1cc(NC(=O)c2cc([N+](=O)[O-])ccc2Cl)no1 | -1.7 | i | i | -1 | i | i | . | . | .
CCCN(C(=O)CSc1cc(-c2ccccc2)c2ccc(OC)cc2n1)C1CCS(=O)(=O)C1 (configuration not stated) | -0.05 | i | i | -5 | i | -8.4* | 48%* | i | 28%*

Screens deposited in PubChem by Johns Hopkins Ion Channel Center.
